In ChEMBL document CHEMBL1255380, “Small molecule-mediated disruption of Wnt-dependent signaling in tissue regeneration and cancer” (Nat Chem Biol, 2009):
Calls of active or inactive are those of the source.

Legend:
[1] = Inhibition of Wnt3A/[…] pathway activity in mouse L cell expressing Wnt3A and STF assessed as decreased firefly luciferase reporter expression; format: cell-based
Method in brief: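 L-Wnt-STF cells (mouse L-cells stably carrying SuperTopFlash firefly luciferase reporter, control reporter and Wnt3A expression construct), ~5K per well; compounds added 24 hrs after seeding; luciferase activities read 24 hrs later; IC50s calculated from these dose-dependent assays.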

[2] = Inhibition of Wnt1/beta-[…] pathway activity in mouse L cell expressing Wnt1 and STF assessed as decreased firefly luciferase reporter expression; format: cell-based
[3] = species on record: Danio rerio; experiment: Inhibition of caudal fin regeneration after mechanical resection in zebrafish at 10 uM after 7 days; format: functional, organism-based
Method in brief: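 Zebrafish 3-6 months old anaesthetized in 0.02% Tricaine; half of caudal fin resected with razor blade; kept at 28°C in tank water with 10μM compound or DMSO; water and compound replenished daily over assay period.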

[4] = molecular target: Axin-2 (Homo sapiens) (UniProt Q9Y2T1); experiment: Induction of Axin2 accumulation in human DLD1 cells by Western blot analysis; format: cell-based; conditions: DLD-1
Axin-2 (Homo sapiens), sequence (Q9Y2T1 whole entry): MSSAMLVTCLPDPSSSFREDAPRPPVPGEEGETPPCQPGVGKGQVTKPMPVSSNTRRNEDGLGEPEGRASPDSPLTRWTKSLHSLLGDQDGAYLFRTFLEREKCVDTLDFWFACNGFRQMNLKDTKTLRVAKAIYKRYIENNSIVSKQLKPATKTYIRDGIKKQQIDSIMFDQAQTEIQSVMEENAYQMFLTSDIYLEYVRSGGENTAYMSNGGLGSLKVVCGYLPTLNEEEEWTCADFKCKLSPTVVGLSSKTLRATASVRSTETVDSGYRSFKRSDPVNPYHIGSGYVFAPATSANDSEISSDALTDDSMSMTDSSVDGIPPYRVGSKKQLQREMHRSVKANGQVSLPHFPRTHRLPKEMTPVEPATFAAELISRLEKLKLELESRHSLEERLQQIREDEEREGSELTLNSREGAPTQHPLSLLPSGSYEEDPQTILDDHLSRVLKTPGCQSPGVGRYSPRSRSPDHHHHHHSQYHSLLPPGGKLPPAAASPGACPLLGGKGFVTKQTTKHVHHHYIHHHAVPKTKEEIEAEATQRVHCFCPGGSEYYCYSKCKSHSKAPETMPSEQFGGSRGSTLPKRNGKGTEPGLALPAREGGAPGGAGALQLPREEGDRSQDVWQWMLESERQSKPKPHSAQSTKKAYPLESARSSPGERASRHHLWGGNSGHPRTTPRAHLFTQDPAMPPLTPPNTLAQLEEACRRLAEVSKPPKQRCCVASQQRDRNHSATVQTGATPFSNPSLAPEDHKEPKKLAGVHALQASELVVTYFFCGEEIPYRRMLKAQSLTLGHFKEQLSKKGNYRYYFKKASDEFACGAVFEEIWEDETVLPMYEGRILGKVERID
Method in brief: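 DLD-1 cells exposed to IWR compound at 10μM for a 48 hr assay period; protein levels assessed by Western blot of cell lysates.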

[5] = Inhibition of Wnt3A/[…] pathway activity in mouse L cell expressing Wnt3a assessed as decrease in phosphorylated Lrp6 level at 10 uM after 24 hrs by Western blot analysis; format: cell-based
[6] = Inhibition of Wnt3A/[…] pathway activity in mouse L cell expressing Wnt3a assessed as inhibition of […] accumulation at 10 uM after 24 hrs by Western blot analysis; format: cell-based
[7] = Inhibition of Wnt3A/[…] pathway activity in mouse L cell expressing Wnt3a assessed as decrease in phosphorylated Dvl2 level at 10 uM after 24 hrs by Western blot analysis; format: cell-based
[8] = system: DLD-1; experiment: Decrease in beta-[…] accumulation in human DLD1 cells expressing in APC mutant; format: functional, cell-based
[9] = Inhibition of Wnt2/beta-[…] pathway activity in mouse L cell expressing Wnt2 and STF assessed as decreased firefly luciferase reporter expression; format: cell-based
[10] = Inhibition of Wnt/beta-[…] pathway activity in mouse L cell expressing Wnt and STF assessed as decreased firefly luciferase reporter expression; format: cell-based
[11] = molecular target: Protein Wnt-3a (Homo sapiens) (UniProt P56704); experiment: Inhibition of palmitoylation of Wnt3A expressed in mouse L cell by detergent solubility fractionation assessed as [3H]palmitate incorporation at 2.5 uM by autoradiography method; format: cell-based
Protein Wnt-3a (Homo sapiens), sequence (P56704 whole entry, the tested form may be a part): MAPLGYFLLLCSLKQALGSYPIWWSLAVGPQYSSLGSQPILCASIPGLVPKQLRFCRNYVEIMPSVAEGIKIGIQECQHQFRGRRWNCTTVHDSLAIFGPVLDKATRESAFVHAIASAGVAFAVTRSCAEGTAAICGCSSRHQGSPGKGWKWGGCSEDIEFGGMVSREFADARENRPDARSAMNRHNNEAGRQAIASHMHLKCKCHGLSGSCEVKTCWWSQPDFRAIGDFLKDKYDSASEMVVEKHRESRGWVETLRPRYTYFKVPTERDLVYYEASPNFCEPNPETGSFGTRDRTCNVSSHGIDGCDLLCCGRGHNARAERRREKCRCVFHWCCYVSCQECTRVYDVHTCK

[12] = molecular target: T1, Protein-serine O-palmitoleoyltransferase porcupine (Mus musculus) (UniProt Q9JJJ7); experiment: Inhibition of porcn-mediated Wnt5A palmitoylation in mouse L cell expressing Wnt5A and STF by detergent solubility fractionation assessed as [3H]palmitate incorporation at 2 uM by autoradiography method; format: cell-based
T1 sequence (whole entry): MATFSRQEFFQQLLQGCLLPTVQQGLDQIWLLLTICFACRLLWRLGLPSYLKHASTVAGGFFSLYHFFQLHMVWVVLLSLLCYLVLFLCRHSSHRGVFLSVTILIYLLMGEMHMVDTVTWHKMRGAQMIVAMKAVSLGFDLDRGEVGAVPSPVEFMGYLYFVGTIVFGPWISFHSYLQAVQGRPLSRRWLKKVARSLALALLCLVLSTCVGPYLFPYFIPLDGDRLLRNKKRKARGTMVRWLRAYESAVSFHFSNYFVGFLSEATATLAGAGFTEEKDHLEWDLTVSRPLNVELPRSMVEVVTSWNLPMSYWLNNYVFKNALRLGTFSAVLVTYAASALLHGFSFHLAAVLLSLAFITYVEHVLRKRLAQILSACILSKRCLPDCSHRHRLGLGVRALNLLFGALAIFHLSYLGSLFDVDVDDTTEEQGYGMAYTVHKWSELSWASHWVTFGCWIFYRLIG

[13] = molecular target: Membrane-bound glycerophospholipid O-acyltransferase 2 (Mus musculus) (UniProt Q8R3I2); experiment: Inhibition of MBOAT2 mediated Wnt3a pathway activity in mouse L cell expressing Wnt3a assessed as decreased firefly luciferase reporter expression at 0.25 uM to 1 uM; format: cell-based
Membrane-bound glycerophospholipid O-acyltransferase 2 (Mus musculus), sequence (Q8R3I2 whole entry): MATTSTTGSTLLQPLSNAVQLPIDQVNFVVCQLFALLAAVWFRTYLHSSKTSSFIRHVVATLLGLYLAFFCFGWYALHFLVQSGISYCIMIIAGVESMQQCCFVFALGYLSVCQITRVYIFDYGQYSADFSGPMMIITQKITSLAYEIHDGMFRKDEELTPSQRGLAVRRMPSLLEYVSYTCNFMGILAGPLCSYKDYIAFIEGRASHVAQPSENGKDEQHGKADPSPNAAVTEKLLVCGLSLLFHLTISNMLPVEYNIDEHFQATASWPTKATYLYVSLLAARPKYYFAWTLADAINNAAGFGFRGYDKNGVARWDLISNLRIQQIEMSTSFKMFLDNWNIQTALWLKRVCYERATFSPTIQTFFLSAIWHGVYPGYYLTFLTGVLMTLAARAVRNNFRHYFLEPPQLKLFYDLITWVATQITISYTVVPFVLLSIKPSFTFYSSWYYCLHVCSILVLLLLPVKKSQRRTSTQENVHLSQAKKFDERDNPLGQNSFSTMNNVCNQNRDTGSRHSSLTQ

[14] = molecular target: Sterol O-acyltransferase 1 (Mus musculus) (UniProt Q61263); experiment: Inhibition of ACAT mediated Wnt3a pathway activity in mouse L cell expressing Wnt3a assessed as decreased firefly luciferase reporter expression at 0.25 uM to 1 uM; format: cell-based
Sterol O-acyltransferase 1 (Mus musculus), sequence (Q61263 whole entry): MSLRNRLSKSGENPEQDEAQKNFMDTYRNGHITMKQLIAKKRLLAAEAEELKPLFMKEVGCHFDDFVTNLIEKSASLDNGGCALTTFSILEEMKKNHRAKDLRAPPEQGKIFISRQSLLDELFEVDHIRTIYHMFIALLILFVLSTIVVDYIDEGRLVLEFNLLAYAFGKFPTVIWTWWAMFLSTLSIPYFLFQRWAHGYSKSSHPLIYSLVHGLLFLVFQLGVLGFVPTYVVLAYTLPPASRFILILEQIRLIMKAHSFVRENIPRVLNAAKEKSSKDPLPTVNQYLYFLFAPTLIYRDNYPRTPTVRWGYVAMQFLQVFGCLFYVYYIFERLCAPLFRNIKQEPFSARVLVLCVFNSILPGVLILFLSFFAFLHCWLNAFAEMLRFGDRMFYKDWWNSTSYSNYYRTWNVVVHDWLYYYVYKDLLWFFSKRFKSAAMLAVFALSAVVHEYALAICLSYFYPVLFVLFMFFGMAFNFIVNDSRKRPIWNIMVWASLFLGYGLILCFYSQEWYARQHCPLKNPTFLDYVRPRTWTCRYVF

[15] = molecular target: Membrane-bound ghrelin O-acyltransferase MBOAT4 (Mus musculus) (UniProt P0C7A3); experiment: Inhibition of GOAT mediated Wnt3a pathway activity in mouse L cell expressing Wnt3a assessed as decreased firefly luciferase reporter expression at 0.25 uM to 1 uM; format: cell-based
Membrane-bound ghrelin O-acyltransferase MBOAT4 (Mus musculus), sequence (P0C7A3 whole entry): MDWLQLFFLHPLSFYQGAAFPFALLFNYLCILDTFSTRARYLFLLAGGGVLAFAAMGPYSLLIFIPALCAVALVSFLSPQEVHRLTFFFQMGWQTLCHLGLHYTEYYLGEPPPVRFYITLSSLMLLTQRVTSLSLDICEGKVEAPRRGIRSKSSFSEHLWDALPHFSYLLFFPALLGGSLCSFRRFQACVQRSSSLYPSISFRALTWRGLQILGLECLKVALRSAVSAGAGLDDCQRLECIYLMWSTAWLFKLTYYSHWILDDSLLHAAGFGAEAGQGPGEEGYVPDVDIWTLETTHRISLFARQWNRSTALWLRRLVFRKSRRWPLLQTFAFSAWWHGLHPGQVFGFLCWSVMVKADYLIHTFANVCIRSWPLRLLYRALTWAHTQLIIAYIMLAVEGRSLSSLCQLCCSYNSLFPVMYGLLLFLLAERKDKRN

[16] = molecular target: Protein-cysteine N-palmitoyltransferase HHAT (Mus musculus) (UniProt Q8BMT9); experiment: Inhibition of HHAT mediated Wnt pathway activity in mouse L cell expressing Wnt3a assessed as decreased firefly luciferase reporter expression at 0.25 uM to 1 uM; format: cell-based
Protein-cysteine N-palmitoyltransferase HHAT (Mus musculus), sequence (Q8BMT9 whole entry): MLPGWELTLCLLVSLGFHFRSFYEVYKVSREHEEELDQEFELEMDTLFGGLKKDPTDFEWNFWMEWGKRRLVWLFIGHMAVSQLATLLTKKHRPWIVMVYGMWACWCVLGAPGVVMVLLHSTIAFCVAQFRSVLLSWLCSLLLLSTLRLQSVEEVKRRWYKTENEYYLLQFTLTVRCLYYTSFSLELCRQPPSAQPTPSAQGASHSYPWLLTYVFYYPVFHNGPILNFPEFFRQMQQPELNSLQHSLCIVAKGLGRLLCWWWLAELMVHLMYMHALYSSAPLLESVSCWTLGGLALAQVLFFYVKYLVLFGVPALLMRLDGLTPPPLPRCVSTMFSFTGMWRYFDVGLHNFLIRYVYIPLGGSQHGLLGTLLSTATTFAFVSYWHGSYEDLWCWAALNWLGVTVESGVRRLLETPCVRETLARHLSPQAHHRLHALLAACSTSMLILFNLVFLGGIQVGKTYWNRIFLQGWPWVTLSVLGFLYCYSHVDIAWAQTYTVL

[17] = molecular target: Protein Wnt-3a (Homo sapiens) (UniProt P56704); experiment: Inhibition of Wnt3A activity in mouse L cell expressing Wnt3A and STF and overexpressing Evi assessed as decreased firefly luciferase reporter expression at 0.25 uM to 1 uM; format: cell-based
[18] = Inhibition of Wnt3A/[…] pathway activity in mouse L cell expressing Wnt3a assessed as decrease in phosphorylated Lrp6 level at 5 uM after 24 hrs by Western blot analysis; format: cell-based
[19] = molecular target: Protein Wnt-3a (Mus musculus) (UniProt P27467); experiment: Inhibition of Wnt3A palmitoylation in mouse L cell expressing Wnt3a and overexpressing porcn by detergent solubility fractionation assessed as [3H]palmitate incorporation at 2.5 uM by autoradiography method
Protein Wnt-3a (Mus musculus), sequence (P27467 whole entry): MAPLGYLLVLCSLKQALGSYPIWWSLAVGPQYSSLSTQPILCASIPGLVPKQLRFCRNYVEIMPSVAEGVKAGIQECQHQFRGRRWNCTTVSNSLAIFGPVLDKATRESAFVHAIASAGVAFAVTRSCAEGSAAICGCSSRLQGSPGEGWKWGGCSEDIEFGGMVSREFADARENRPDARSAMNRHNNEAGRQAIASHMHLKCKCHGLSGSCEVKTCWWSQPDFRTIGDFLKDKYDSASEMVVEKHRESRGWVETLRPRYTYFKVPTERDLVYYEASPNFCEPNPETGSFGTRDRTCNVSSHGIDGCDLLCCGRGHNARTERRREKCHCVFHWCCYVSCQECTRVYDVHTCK

[20] = molecular target: Protein Wnt-3a (Mus musculus) (UniProt P27467); experiment: Inhibition of Wnt3A lipidation in mouse L cell expressing Wnt3a and overexpressing porcn at 2 uM by detergent solubility fractionation assay; format: cell-based
[21] = molecular target: Membrane-bound glycerophospholipid O-acyltransferase 1 (Mus musculus) (UniProt Q8BH98); experiment: Inhibition of MBOAT1 mediated Wnt3a pathway activity in mouse L cell expressing Wnt3a assessed as decreased firefly luciferase reporter expression at 0.25 uM to 1 uM; format: cell-based
Membrane-bound glycerophospholipid O-acyltransferase 1 (Mus musculus), sequence (Q8BH98 whole entry): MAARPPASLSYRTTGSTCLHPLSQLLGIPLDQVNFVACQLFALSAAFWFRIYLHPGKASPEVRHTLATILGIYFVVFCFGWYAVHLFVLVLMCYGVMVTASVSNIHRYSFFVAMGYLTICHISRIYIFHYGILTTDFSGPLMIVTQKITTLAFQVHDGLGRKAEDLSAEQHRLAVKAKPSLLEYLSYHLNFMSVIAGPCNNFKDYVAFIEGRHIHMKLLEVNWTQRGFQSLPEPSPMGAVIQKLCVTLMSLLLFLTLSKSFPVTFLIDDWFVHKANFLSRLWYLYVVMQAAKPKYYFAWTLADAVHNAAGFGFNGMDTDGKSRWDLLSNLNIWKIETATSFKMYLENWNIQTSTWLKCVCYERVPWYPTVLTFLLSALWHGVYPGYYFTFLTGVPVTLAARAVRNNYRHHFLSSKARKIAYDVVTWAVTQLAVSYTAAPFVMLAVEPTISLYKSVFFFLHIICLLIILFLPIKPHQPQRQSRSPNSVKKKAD

[22] = molecular target: Lysophospholipid acyltransferase 5 (Mus musculus) (UniProt Q91V01); experiment: Inhibition of MBOAT5 mediated Wnt3a pathway activity in mouse L cell expressing Wnt3a assessed as decreased firefly luciferase reporter expression at 0.25 uM to 1 uM; format: cell-based
Lysophospholipid acyltransferase 5 (Mus musculus), sequence (Q91V01 whole entry): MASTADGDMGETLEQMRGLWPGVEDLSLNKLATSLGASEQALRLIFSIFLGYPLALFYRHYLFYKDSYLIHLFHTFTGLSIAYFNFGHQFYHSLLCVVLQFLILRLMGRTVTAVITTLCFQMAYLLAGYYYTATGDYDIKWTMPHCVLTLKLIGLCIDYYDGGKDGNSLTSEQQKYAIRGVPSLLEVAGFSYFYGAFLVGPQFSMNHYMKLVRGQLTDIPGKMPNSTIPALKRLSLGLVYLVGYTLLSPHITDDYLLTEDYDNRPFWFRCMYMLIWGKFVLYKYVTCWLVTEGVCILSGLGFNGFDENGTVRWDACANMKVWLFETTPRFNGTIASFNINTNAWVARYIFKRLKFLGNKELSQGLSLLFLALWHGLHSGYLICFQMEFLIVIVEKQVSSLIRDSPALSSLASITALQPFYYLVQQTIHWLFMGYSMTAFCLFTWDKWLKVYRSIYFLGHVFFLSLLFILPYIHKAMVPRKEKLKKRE

[23] = molecular target: T1, Protein-serine O-palmitoleoyltransferase porcupine (Mus musculus); experiment: Effect on porcn Endoplasmic reticulum localization in mouse L cell expressing Wnt and STF; format: cell-based
[24] = molecular target: Protein Wnt-3a (Homo sapiens) (UniProt P56704); experiment: Inhibition of Wnt3A secretion in mouse L cell expressing Wnt3a overexpressing Evi assessed as decreased Gaussia luciferase reporter expression at 0.25 uM to 1 uM; format: cell-based
Method in brief: (§1)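 Wnt secretion test: L-cells transiently transfected with Wnt-Gaussia luciferase fusion construct, incubated with compounds immediately after transfection, GL activity measured 48 hrs later.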

[25] = molecular target: T2, Protein-serine O-palmitoleoyltransferase porcupine (Homo sapiens) (UniProt Q9H237); experiment: Displacement of IWP-PB from porcn in HEK293 lysate by Western blot analysis
T2 sequence (whole entry): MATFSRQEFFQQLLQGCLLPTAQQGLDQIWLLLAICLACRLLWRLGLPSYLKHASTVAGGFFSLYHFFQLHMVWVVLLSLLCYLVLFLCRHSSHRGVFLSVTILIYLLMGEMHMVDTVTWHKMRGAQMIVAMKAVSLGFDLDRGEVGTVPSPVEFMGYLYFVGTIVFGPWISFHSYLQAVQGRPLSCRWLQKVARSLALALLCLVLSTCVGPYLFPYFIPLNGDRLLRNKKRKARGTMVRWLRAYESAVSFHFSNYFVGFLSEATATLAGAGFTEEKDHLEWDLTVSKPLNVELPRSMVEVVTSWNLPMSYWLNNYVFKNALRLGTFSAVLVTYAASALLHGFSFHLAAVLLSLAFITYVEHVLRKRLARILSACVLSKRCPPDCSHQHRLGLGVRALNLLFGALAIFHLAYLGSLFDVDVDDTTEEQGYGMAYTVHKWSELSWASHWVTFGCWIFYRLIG

[26] = molecular target: Protein Wnt-3a (Homo sapiens) (UniProt P56704); experiment: Inhibition of Wnt3A secretion in mouse L cell expressing Wnt3a overexpressing porcn assessed as decreased Gaussia luciferase reporter expression at 0.25 uM to 1 uM; format: cell-based; method in brief: as §1
[27] = Inhibition of Wnt3A/[…] pathway activity in mouse L cell expressing Wnt3a assessed as decrease in phosphorylated Dvl2 level at 5 uM after 24 hrs by Western blot analysis; format: cell-based
[28] = Inhibition of Wnt3A/[…] pathway activity in mouse L cell expressing Wnt3a assessed as inhibition of […] accumulation at 5 uM after 24 hrs by Western blot analysis; format: cell-based
[29] = molecular target: Protein Wnt-3a (Homo sapiens) (UniProt P56704); experiment: Inhibition of lipidation of Wnt3A expressed in mouse L cell at 2 uM by detergent solubility fractionation assay; format: cell-based
[30] = molecular target: T2, Protein-serine O-palmitoleoyltransferase porcupine (Homo sapiens); experiment: Inhibition of porcn-mediated Shh palmitoylation in human DLD1 lysate by detergent solubility fractionation assessed as [3H]palmitate incorporation at 2.5 uM by autoradiography method
[31] = molecular target: Protein Wnt-3a (Homo sapiens) (UniProt P56704); experiment: Inhibition of Wnt3A activity in mouse L cell expressing Wnt3A and STF and overexpressing porcn assessed as decreased firefly luciferase reporter expression at 0.25 uM to 1 uM; format: cell-based
[32] = molecular target: T1, Protein-serine O-palmitoleoyltransferase porcupine (Mus musculus); experiment: Increase in porcn levels in mouse L cell expressing Wnt and STF; format: cell-based
[33] = Inhibition of Notch pathway in mouse L cells at 2.5 uM
[34] = molecular target: Axin-2 (Homo sapiens) (UniProt Q9Y2T1); experiment: Induction of Axin2 stabilization in human DLD1 cells assessed as inhibition of Wnt/beta-[…] pathway; format: cell-based; conditions: DLD-1
[35] = system: L929; experiment: Decrease in beta-[…] accumulation in APC-deficient mouse L cell; format: functional, cell-based
[36] = system: HEK293; experiment: Effect on interaction between Axin1-GFP and PP2A in HEK293 cell lysate at 10 uM by Western blot analysis; format: cell-based; conditions: Homo sapiens
[37] = molecular target: Protein Wnt (Danio rerio) (UniProt Q6IYD9); conditions: 10 uM
Protein Wnt (Danio rerio), sequence (Q6IYD9 as listed by the source): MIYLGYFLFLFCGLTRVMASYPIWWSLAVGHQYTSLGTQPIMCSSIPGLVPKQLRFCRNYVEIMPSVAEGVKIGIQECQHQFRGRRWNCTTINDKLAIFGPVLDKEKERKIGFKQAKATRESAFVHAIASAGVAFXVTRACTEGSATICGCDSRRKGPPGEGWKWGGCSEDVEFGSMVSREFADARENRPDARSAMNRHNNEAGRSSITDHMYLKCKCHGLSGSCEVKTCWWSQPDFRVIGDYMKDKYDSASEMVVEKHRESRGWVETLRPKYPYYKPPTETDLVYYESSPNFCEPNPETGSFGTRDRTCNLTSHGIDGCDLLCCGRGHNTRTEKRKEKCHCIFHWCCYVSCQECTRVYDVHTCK

[38] = system: Cos1; experiment: Effect on Axin2 subcellular redistribution in african green monkey Cos1 cells by immunostaining method; format: cell-based; conditions: Chlorocebus aethiops
[39] = system: DLD-1; experiment: Inhibition of Axin2 protein degradation in human DLD1 cells by Western blot analysis; format: functional, cell-based
Method in brief: (§2)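 DLD-1 cells treated over a 48 hr assay period with IWR compound (10μM), with or without cycloheximide (100μM); Axin2 protein assessed by Western blot.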

[40] = system: L; experiment: Effect on proteasome in mouse L cell expressing Wnt assessed as accumulation of beta-[…] by Western blot analysis
Method in brief: (§3)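 L-Wnt-STF cells (L-cells stably carrying Wnt3A, STF firefly luciferase reporter and control reporter) treated with IWR (10μM) or IWP (5μM) compounds, with or without cycloheximide (100μM), over 48 hrs; lysates probed by Western blot.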

[41] = system: DLD-1; experiment: Inhibition of Axin2 protein degradation in human DLD1 cells by Western blot analysis in presence of 100 uM cyclohexamide; format: functional, cell-based; method in brief: as §2
[42] = system: L; experiment: Effect on proteasome in mouse L cell expressing Wnt assessed as accumulation of Axin1 by Western blot analysis; method in brief: as §3

Cc1ccnc2c(NC(=O)c3ccc(N4C(=O)[C@@H]5[C@H](C4=O)[C@@H]4C=C[C@H]5C4)cc3)cccc12
inactive: inhibition [5] | inhibition [7]
230 nM: IC50 [10]
active: inhibition [1] | inhibition [2] | inhibition [3] | Activity [4] | inhibition [6] | inhibition [8] | inhibition [9]

Cc1ccc2nc(NC(=O)CSc3nc4c(c(=O)n3-c3ccccc3)SCC4)sc2c1
inactive: inhibition [13] | inhibition [3] | inhibition [14] | inhibition [15] | inhibition [16] | inhibition [17] | inhibition [19] | inhibition [21] | inhibition [22] | Activity [23] | inhibition [24] | inhibition [26] | inhibition [30] | inhibition [31] | inhibition [33]
active: inhibition [11] | inhibition [12] | inhibition [18] | inhibition [20] | inhibition [25] | inhibition [27] | inhibition [28] | inhibition [29] | Activity [32]

O=C(Nc1cccc2cccnc12)c1ccc(N2C(=O)[C@@H]3[C@H](C2=O)[C@@H]2C=C[C@H]3C2)cc1
inactive: Activity [36] | inhibition [5] | inhibition [7] | Activity [38] | Activity [40] | inhibition [41] | Activity [42]
active: Activity [34] | inhibition [1] | inhibition [35] | inhibition [2] | inhibition [3] | Activity [4] | inhibition [6] | inhibition [37] | inhibition [39] | inhibition [8] | inhibition [9]
